Consider 1 compound from PubChem BioAssay AID652205 (Vanderbilt Specialized Chemistry Center, 2013).

Structures are written as SMILES. Activity calls are given as the source filed them. The rule behind the calls is not given here.

In this assay the target is Metabotropic glutamate receptor 6 (Homo sapiens) (UniProt O15303). Nature of the assay: glutamate potency shift at mGlu6 – cell-based, HEK293A, Galpha15, calcium mobilization, selectivity assay for mGlu5 silent allosteric modulator project (AID 652205). The note with it: HEK293A hmGlu6+Galpha15, Fluo4 calcium mobilization, glutamate CRC; at 10 µM. In outline:
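System: HEK293 cells co-expressing human mGlu6 receptor and Galpha15. Medium: HBSS with 2.5 mM probenecid and 20 mM HEPES, pH 7.4. Incubation: Fluo-4 AM dye loading 60 min at 37 °C, compound at 20 s. Technique: Fluo-4 calcium mobilization fluorescence.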

Sequence of Metabotropic glutamate receptor 6 (Homo sapiens) (O15303 whole entry, looked up): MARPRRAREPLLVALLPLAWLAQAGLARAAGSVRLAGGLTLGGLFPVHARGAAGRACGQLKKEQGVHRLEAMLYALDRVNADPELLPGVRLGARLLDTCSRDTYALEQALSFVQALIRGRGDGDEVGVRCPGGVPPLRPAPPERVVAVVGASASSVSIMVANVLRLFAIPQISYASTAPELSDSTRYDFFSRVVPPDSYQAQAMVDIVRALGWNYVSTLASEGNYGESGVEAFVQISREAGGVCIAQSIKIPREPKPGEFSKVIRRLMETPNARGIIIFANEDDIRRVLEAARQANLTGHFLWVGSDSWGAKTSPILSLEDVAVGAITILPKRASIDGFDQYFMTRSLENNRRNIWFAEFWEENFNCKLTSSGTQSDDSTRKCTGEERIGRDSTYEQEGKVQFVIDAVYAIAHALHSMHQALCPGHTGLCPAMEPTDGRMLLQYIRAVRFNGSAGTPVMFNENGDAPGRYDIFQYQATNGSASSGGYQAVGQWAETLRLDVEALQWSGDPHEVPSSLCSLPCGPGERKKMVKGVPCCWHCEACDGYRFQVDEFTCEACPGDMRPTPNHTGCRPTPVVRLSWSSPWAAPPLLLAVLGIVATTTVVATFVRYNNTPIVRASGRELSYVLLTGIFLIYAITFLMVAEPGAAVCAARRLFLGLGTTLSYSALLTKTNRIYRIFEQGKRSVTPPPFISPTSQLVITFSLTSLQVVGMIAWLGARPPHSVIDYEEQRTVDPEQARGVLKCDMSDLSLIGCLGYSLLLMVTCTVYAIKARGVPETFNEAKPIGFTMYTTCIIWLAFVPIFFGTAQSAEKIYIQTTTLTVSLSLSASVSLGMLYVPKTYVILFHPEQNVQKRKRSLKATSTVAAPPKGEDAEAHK

With `O=C(c1ccc(C#Cc2cccc(F)c2)cn1)N1CC2CC2C1` (stereo unspecified), the glutamate EC50 fold shift is 0.859 (inactive).
